In series [1] the test system is Mus musculus. In words: Average weight change of BDF1 female mice at a dose of 1.6 mg/kg per injection. Format: functional. The gist of the method: (§1)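 BDF1 female mice implanted ip with 10^6 ascites leukemia cells, then given the aziridinomitosene on day 1 only, six mice per dose. Average weight change is the weight difference between the treated and control groups.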

Series [2] concerns P388. Briefly: Compound was tested for antitumor activity against P388 Murine leukemia in BDF1 female mice at a dose of 3.2 mg/kg per injection. The class given is functional, Mus musculus. The gist of the method: (§2)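 P388 ascites cells (10^6) implanted ip into BDF1 female mice. Aziridinomitosene given on day 1 only, six mice per dose; ten saline-treated mice on day 1 only as controls. Read-out is median survival time in days, %T/C = MST treated/MST control × 100, with 125 taken as significant. Mitomycin C run as a positive control at its optimal dose.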

Series [3] relates to P388. Briefly: Compound was tested for antitumor activity against P388 Murine leukemia in BDF1 female mice at a dose of 6.4 mg/kg per injection. The class given is functional, Mus musculus. A digest of the protocol:
as §2

Series [4] concerns Mus musculus. Briefly: Average weight change of BDF1 female mice at a dose of 3.2 mg/kg per injection. Format: functional. The gist of the method: as §1
Series [5] has as its system Mus musculus. Briefly: Average weight change of BDF1 female mice at a dose of 12.8 mg/kg per injection. Format: functional. A digest of the protocol: as §1
Series [6] deals with Mus musculus. In words: Average weight change of BDF1 female mice at a dose of 0.8 mg/kg per injection. The class given is functional. The gist of the method:
as §1

Series [7] deals with P388. Briefly: Compound was tested for antitumor activity against P388 Murine leukemia in BDF1 female mice at a dose of 1.6 mg/kg per injection (MST treated / MST control x 100). The class given is functional, Mus musculus. A digest of the protocol: as §2
Series [8] is described as follows: Partition coefficient (logP). To be noted: octanol/water. Format: physicochemical.
Series [9] deals with P388. Briefly: Minimum effective dose determined against P-388 Murine leukemia in BDF1 female mice. The class given is functional. Conditions: Mus musculus, read-out: MED.
The subject of series [10] is Mus musculus. In words: Average weight change of BDF1 female mice at a dose of 6.4 mg/kg per injection. The class given is functional. A digest of the protocol: as §1
The subject of series [11] is P388. In words: Compound was tested for antitumor activity against P388 Murine leukemia in BDF1 female mice at a dose of 12.8 mg/kg per injection. Further details: unit not given here. The class given is functional, Mus musculus. A digest of the protocol: as §2
Series [12] relates to P388. Briefly: Compound was tested for antitumor activity against P388 Murine leukemia in BDF1 female mice at a dose of 0.8 mg/kg per injection. Format: functional, Mus musculus. The gist of the method: as §2
Series [13] has as its system P388. Briefly: Compound was tested for antitumor activity against P388 Murine leukemia in BDF1 female mice at a dose of 0.2 mg/kg per injection. The class given is functional, Mus musculus. A digest of the protocol:
as §2

In series [14] the test system is P388. Briefly: Compound was tested for antitumor activity against P388 Murine leukemia in BDF1 female mice at a dose of 0.4 mg/kg per injection. The class given is functional, Mus musculus. A digest of the protocol:
as §2

Series [15] deals with Mus musculus. Briefly: Average weight change of BDF1 female mice at a dose of 25.6 mg/kg per injection. Format: functional. A digest of the protocol:
as §1

In series [16] the test system is Mus musculus. Briefly: Average weight change of BDF1 female mice at a dose of 51.2 mg/kg per injection. The class given is functional. The gist of the method: as §1
Series [17] deals with P388. Briefly: Compound was tested for antitumor activity against P388 Murine leukemia in BDF1 female mice at a dose of 1.6 mg/kg per injection. The class given is functional, Mus musculus. A digest of the protocol:
as §2

The subject of series [18] is P388. In words: Compound was tested for antitumor activity against P388 Murine leukemia in BDF1 female mice at a dose of 3.2 mg/kg per injection (MST treated / MST control x 100). Format: functional, Mus musculus. The gist of the method: as §2
The subject of series [19] is P388. In words: Compound was tested for antitumor activity against P388 Murine leukemia in BDF1 female mice at a dose of 25.6 mg/kg per injection. The class given is functional, Mus musculus. A digest of the protocol: as §2
Series [20] concerns Mus musculus. In words: Average weight change of BDF1 female mice at a dose of 48 mg/kg per injection. Format: functional. The gist of the method: as §1
Series [21] has as its system Mus musculus. In words: Average weight change of BDF1 female mice at a dose of 12 mg/kg per injection. The class given is functional. The gist of the method:
as §1

The subject of series [22] is L1210. In words: Compound was tested for antitumor activity against L-1210 Murine leukemia in BDF1 female mice at a dose of 12 mg/kg per injection. The class given is functional, Mus musculus. A digest of the protocol: (§3)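 L-1210 run per NCI protocol. 10^6 ascites cells implanted ip into BDF1 female mice. Aziridinomitosene given on day 1 only, six mice per dose, with a control group of 36 mice. Median survival time in days is recorded, and %T/C = MST treated/MST control × 100, with 125 taken as significant.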

Series [23] relates to P388. Briefly: Compound was tested for antitumor activity against P388 Murine leukemia in BDF1 female mice at a dose of 25.6 mg/kg per injection (MST treated / MST control x 100). The class given is functional, Mus musculus. The gist of the method: as §2
Series [24] deals with Mus musculus. Briefly: Average weight change of BDF1 female mice at a dose of 6 mg/kg per injection. The class given is functional. The gist of the method:
as §1

In series [25] the test system is L1210. In words: Compound was tested for antitumor activity against L-1210 Murine leukemia in BDF1 female mice at a dose of 6 mg/kg per injection. Format: functional, Mus musculus. The gist of the method:
as §3

Series [26] concerns L1210. Briefly: Compound was tested for antitumor activity against L-1210 Murine leukemia in BDF1 female mice at a dose of 24 mg/kg per injection. Format: functional, Mus musculus. A digest of the protocol:
as §3

Series [27] concerns P388. In words: Compound was tested for antitumor activity against P388 Murine leukemia in BDF1 female mice at a dose of 51.2 mg/kg per injection (MST treated / MST control x 100). Format: functional, Mus musculus. A digest of the protocol:
as §2

Series [28] has as its system Mus musculus. Briefly: Average weight change of BDF1 female mice at a dose of 24 mg/kg per injection. The class given is functional. The gist of the method: as §1
In series [29] the test system is L1210. In words: Compound was tested for antitumor activity against L-1210 Murine leukemia in BDF1 female mice at a dose of 48 mg/kg per injection. The class given is functional, Mus musculus. The gist of the method: as §3

Data on 4 molecules can be found in ChEMBL document CHEMBL1123541, “Preparation and antitumor activity of 7-substituted 1,2-aziridinomitosenes” (J Med Chem, 1986).

As a reminder, the T/C is the result in the treated group divided by that in the control group, in per cent. What is called logP is the decadic logarithm of the partition coefficient of the neutral form, usually between octanol and water. `COC1=C(C)C(=O)c2c(c(COC(N)=O)c3n2CC2C3N2C)C1=O` (configuration not stated): the Weight change is reported as -0.2 g with Mus musculus [1]; 0.5 g with Mus musculus [4]; -1.7 g in the series with Mus musculus [5]; 0.8 g in the series on Mus musculus [6]; -0.3 g with Mus musculus [10]. In addition, the MST with P388 [2] was 188 days; in the series with P388 [3] it was 213 days; in the series on P388 [11], 213; in the series with P388 [12] it was 150 days. The molecule further registered a T/C in the series on P388 [7] of 156%. This molecule returned a logP in series [8] of 1.28. For the same molecule, the minimal effective dose in the series on P388 [9] turned out to be 0.8 mg/kg.

Regarding `CC1=C(N2CC2C)C(=O)c2c(COC(N)=O)c3n(c2C1=O)CC1C3N1C` (configuration not stated), the T/C is reported as 125% with P388 [13] and 163% in the series with P388 [18]. For the same molecule, the MST was found to be 138 days in the series with P388 [14]; 194 %T/C with P388 [3]; 156 days in the series on P388 [17]; 238 in the series on P388 [11]; 125 days in the series with P388 [12]. The Weight change was 0 g in the series with Mus musculus [1]; -1 g with Mus musculus [15]; -1.3 g in the series with Mus musculus [16]; 0 g with Mus musculus [4]; -0.5 g with Mus musculus [5]; -0.4 g in the series on Mus musculus [10]. In series [8], this molecule gave a logP of 1.23. Further, the minimal effective dose with P388 [9] turned out to be 0.2 mg/kg.

As for `COC1=C(C)C(=O)c2c(c(COC(N)=O)c3n2CC2NC32)C1=O` (configuration not stated), the results for the MST in the series on P388 [3], with P388 [19] and in the series with P388 [11] were 122 %T/C, 167 % T/C and 139, respectively. Moreover, the Weight change is given as -0.4 g in the series with Mus musculus [15], -0.4 g in the series with Mus musculus [4], -0.8 g with Mus musculus [5] and 0 g in the series on Mus musculus [10]. In series [8], this molecule showed a logP of 0.87. Further, in the series with P388 [9], the minimal effective dose came out at 12.8 mg/kg. Moreover, the T/C in the series on P388 [18] is on record as 122%.

Take `CC1=C(N2CC2)C(=O)c2c(COC(N)=O)c3n(c2C1=O)CC1NC31` (configuration not stated): the Weight change is 1 g in the series on Mus musculus [1]; -4.2 g with Mus musculus [20]; -1.3 g with Mus musculus [21]; -0.4 g with Mus musculus [15]; 1 g in the series on Mus musculus [4]; 0.9 g in the series on Mus musculus [5]. In addition, the Weight change is on record as 0.9 g in the series with Mus musculus [6], -0.4 g with Mus musculus [24] and -2.6 g in the series on Mus musculus [28]. Also, the % T/C with L1210 [22] was 122%; in the series with L1210 [25] it was 118%. Also, the figures for the T/C with P388 [23], in the series with P388 [27] and in the series with P388 [18] were 189%, 206% and 144%, respectively. Further, the logP in [8] was found to be 0.3. Also, the MST amounted to 120 days in the series on L1210 [26], 172 in the series on P388 [11], 111 days in the series with P388 [12] and 131 days in the series on L1210 [29]. Also, the minimal effective dose in the series with P388 [9] came to 1.6 mg/kg.
